Assay results published in ChEMBL document CHEMBL5154735, “Interaction of A3 adenosine receptor ligands with the human multidrug transporter ABCG2” (Eur J Med Chem, 2022).

These molecules were tested against T1, ABCG2 (Homo sapiens, UniProt Q9UNQ0) (assay: Effect on human ABCG2 transporter preincubated for 2 mins followed by ATP addition assessed as basal ATPase activity at 100 nM and measured after 20 mins by colorimetric assay relative to control). Conditions: read-out: Activity.
T1 sequence (Q9UNQ0 whole entry): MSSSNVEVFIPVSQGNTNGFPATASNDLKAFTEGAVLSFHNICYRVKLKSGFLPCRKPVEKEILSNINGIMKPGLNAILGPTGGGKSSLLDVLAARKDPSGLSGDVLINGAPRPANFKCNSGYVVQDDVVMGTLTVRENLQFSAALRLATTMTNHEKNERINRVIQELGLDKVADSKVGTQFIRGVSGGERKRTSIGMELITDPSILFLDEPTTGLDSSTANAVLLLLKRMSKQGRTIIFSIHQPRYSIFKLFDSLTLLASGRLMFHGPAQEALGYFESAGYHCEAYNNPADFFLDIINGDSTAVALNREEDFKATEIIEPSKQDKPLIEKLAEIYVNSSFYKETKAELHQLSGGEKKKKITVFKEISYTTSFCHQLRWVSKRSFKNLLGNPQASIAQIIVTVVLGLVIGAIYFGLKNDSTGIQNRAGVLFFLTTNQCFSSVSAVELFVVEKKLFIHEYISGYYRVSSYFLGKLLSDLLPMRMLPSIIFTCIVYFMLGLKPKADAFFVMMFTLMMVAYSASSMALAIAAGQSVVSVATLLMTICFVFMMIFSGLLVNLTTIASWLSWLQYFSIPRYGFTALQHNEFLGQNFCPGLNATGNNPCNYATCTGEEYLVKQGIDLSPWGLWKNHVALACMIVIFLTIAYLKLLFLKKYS
Outline: (§1)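 Total membrane vesicles from High-Five insect cells expressing human ABCG2 (hypotonic lysis, differential centrifugation), 10 μg protein/tube, in MES-Tris pH 6.8 buffer with KCl, MgCl2, NaN3, EGTA, ouabain, DTT. Compound in DMSO added ± sodium orthovanadate (0.3 mM), DMSO control. Preincubated 2 min at 37°C, then 5 mM ATP, 20 min. SDS stop, Pi measured colorimetrically. Three independent experiments in duplicate, mean ± SE.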

SMILES | activity at 20 min, 0.1 µM
CCOC(=O)[C@]12C[C@@H]1[C@@H](n1cnc3c(NC)nc(C#Cc4ccc(F)s4)nc31)[C@H](O)[C@@H]2O | ≤ 30%
CNc1nc(C#Cc2ccc(Cl)s2)nc2c1ncn2[C@H]1[C@H](O)[C@H](O)[C@@]2(C(=O)OCCc3ccccc3)C[C@H]12 | ≤ 30%
CCOC(=O)C12CC1[C@@H](n1ccc3c(NC)nc(C#Cc4ccccc4)nc31)[C@H](O)[C@@H]2O (single isomer, unassigned) | ≤ 30%
CCOC(=O)C12CC1[C@@H](n1ccc3c(NC)nc(I)nc31)[C@H](O)[C@@H]2O (single isomer, unassigned) | ≤ 30%
CNc1nc(C#Cc2ccc(Cl)s2)nc2c1ncn2[C@@H]1O[C@H](C(=O)OC)[C@@H](O)[C@H]1O | ≤ 30%
CCOC(=O)C12CC1[C@@H](n1cnc3c(NC)nc(C#Cc4ccc(Cl)s4)cc31)[C@H](O)[C@@H]2O (single isomer, unassigned) | ≤ 30%
CCOC(=O)C12CC1[C@@H](n1cnc3c(NC)cc(C#Cc4ccc(Cl)s4)nc31)[C@H](O)[C@@H]2O (single isomer, unassigned) | ≤ 30%
CCCCOC(=O)C12CC1[C@@H](n1cnc3c(NC)nc(C#Cc4ccc(Cl)s4)nc31)[C@H](O)[C@@H]2O (single isomer, unassigned) | ≤ 30%
CNc1nc(C#Cc2ccc(Cl)s2)nc2c1ncn2[C@@H]1C2CC2(C(=O)OCCC(C)C)[C@@H](O)[C@H]1O (single isomer, unassigned) | ≤ 30%
CNc1nc(C#Cc2ccc(Cl)s2)nc2c1ncn2[C@@H]1C2CC2(C(=O)OCCC2CCCCC2)[C@@H](O)[C@H]1O (single isomer, unassigned) | ≤ 30%
CCOC(=O)C12CC1[C@@H](n1ccc3c(NC4CC4)nc(C#Cc4ccccc4)nc31)[C@H](O)[C@@H]2O (single isomer, unassigned) | ≤ 30%
CCOC(=O)C12CC1[C@@H](n1ccc3c(NCC4CC4)nc(C#Cc4ccccc4)nc31)[C@H](O)[C@@H]2O (single isomer, unassigned) | ≤ 30%
CNc1nc(C#Cc2ccc(Cl)s2)nc2c1ncn2[C@@H]1C2CC2(C(=O)OC(C)C)[C@@H](O)[C@H]1O (single isomer, unassigned) | ≤ 30%

The molecules below were run against T1, ABCG2 (assay: Activation of human ABCG2-mediated ATPase activity preincubated for 2 mins followed by ATP addition at 100 nM and measured after 20 mins by colorimetric assay relative to control). Conditions: read-out: Activity.
Outline: as §1

SMILES | activity at 20 min, 0.1 µM
CNc1nc(C#Cc2ccc(Cl)s2)nc2c1ncn2[C@@H]1C2CC2(C(=O)Oc2ccccc2)[C@@H](O)[C@H]1O (single isomer, unassigned) | 50.3%
Clc1cccc(CNC2=NC(C#Cc3ccc(Cl)s3)=NC3=NC=NC32)c1 (configuration not stated) | 40.5%
CCCOC(=O)C12CC1[C@@H](n1cnc3c(NC)nc(C#Cc4ccc(Cl)s4)nc31)[C@H](O)[C@@H]2O (single isomer, unassigned) | 33.9%
CNc1nc(C#Cc2ccc(Cl)s2)nc2c1ncn2[C@H]1[C@H](O)[C@H](O)[C@@]2(C(=O)OCCCc3ccccc3)C[C@H]12 | 38.8%
CCOC(=O)C12CC1[C@@H](n1ccc3c(NCCCc4ccccc4)nc(C#Cc4ccc(Cl)s4)nc31)[C@H](O)[C@@H]2O (single isomer, unassigned) | 45.5%
CCOC(=O)C12C[C@@H]1[C@@H](n1ccc3c(NCCCc4ccccc4)nc(C#Cc4ccccc4)nc31)[C@H](O)[C@@H]2O (single isomer, unassigned) | 37.9%
CCOC(=O)C12CC1[C@@H](n1ccc3c(NC)nc(C#Cc4ccc(Cl)s4)nc31)[C@H](O)[C@@H]2O (single isomer, unassigned) | 41%
CCOC(=O)C12CC1[C@@H](n1cnc3c(NCCc4ccc(O)c(OC)c4)nc(C#Cc4ccc(Cl)s4)nc31)[C@H](O)[C@@H]2O (single isomer, unassigned) | 59.3%
CCOC(=O)C12CC1[C@@H](n1cnc3c(NCCc4ccc(OC)c(O)c4)nc(C#Cc4ccc(Cl)s4)nc31)[C@H](O)[C@@H]2O (single isomer, unassigned) | 64.3%
